Measured values taken from ChEMBL document CHEMBL3112469, “Substituted 2-phenylimidazopyridines: a new class of drug leads for human African trypanosomiasis” (J Med Chem, 2014).
In brackets after ≈: the same amount, converted by molar mass. Activity calls are given as the source filed them. The calls are words filed in the database; no cut-off is given here.

Tests used:
[1] = system: Trypanosoma brucei brucei; assay: Antiparasitic activity against Trypanosoma brucei brucei BF427 assessed as growth inhibition by Alamar Blue assay; format: functional, organism-based
Procedure, shortened: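 Bloodstream-form T. brucei brucei BF427 grown with serial compound dilutions, each tested in triplicate. Growth quantified with AlamarBlue. Pentamidine isothionate included in every assay as positive control.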

[2] = system: Trypanosoma brucei rhodesiense; assay: Antiparasitic activity against Trypanosoma brucei rhodesiense; format: functional, organism-based
[3] = system: L6; assay: Cytotoxicity against rat L6 cells after 48 hrs by Alamar Blue assay; format: cell-based; details: l6, 48 h
[4] = system: HepG2; assay: Cytotoxicity against human HepG2 cells after 48 hrs by Alamar Blue assay; format: cell-based; details: hepg2, 48 h
[5] = Cytotoxicity against human CRL8155 cells after 48 hrs by Alamar Blue assay; format: cell-based; details: crl8155, 48 h
[6] = system: Nucleic Acid; assay: Ratio of drug level in brain to plasma in mouse at 5 mg/kg, ip after 60 mins; format: ADME, organism-based; parameters: dose 5 mg/kg, route intraperitoneal; details: 1 h
Procedure, shortened: (§1)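 Mice, groups of three, received 5 mg/kg ip in 0.4 mL vehicle (7% Tween 80, 3% ethanol, 5% DMSO, 0.9% saline) and were sacrificed at set times. Brains were weighed, frozen and homogenized in acetonitrile; plasma came from heparinized capillary blood. Both were measured by LC-MS/MS. Brain concentration used 1 g = 1 mL and was corrected for 2.5% vasculature volume.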

[7] = (§2) Tmax in mouse plasma at 50 mg/kg, po by LC-MS analysis; format: ADME, organism-based; parameters: dose 50 mg/kg, route oral; details: plasma
Procedure, shortened: (§3)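 Mice, groups of three, were given 50 mg/kg by oral gavage in 0.2 mL vehicle (7% Tween 80, 3% ethanol, 5% DMSO, 0.9% saline). Blood was sampled at 30, 60, 120, 180, 240 and 360 min. Plasma was separated and extracted with acetonitrile, and compound was quantified by LC-MS/MS.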

[8] = Apparent permeability across MDCK2 cells expressing human MDR1; format: ADME, cell-based, Canis lupus familiaris; details: dog, mdck-ii
Procedure, shortened: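 MDCKII cells transfected with human MDR1 (P-gp) grown as monolayers; permeability (Papp) measured in triplicate with and without the MDR1 inhibitor GF-120918.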

[9] = (§4) AUC in mouse plasma at 50 mg/kg, po by LC-MS analysis; format: ADME, organism-based; parameters: dose 50 mg/kg, route oral; details: plasma; procedure, shortened: as §3
[10] = system: Rattus norvegicus; assay: Oral bioavailability in Sprague-Dawley rat at 21.3 mg/kg by LC-MS analysis; format: ADME, organism-based; details: in vivo
[11] = system: Rattus norvegicus; assay: Apparent volume of distribution at steady state in Sprague-Dawley rat at 20 mg/kg, po and 5 mg/kg, iv by LC-MS analysis; format: ADME, organism-based; details: in vivo
Procedure, shortened: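 Jugular-cannulated Sprague-Dawley rats, two per route. Oral gavage 20 mg/kg or iv 5 mg/kg infused over 0–3 min, each in 1 mL of 7% Tween 80/3% EtOH/5% DMSO/saline. Jugular blood sampled from 5 to 1440 min. Plasma extracted with acetonitrile and analysed by LC-MS/MS.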

[12] = system: Trypanosoma brucei rhodesiense; assay: Antitrypanosomal activity against Trypanosoma brucei rhodesiense ST1B900 infected in Swiss Webster mouse assessed as cure from infection at 1 mg/kg, po bid administered 48 hrs postinfection for 5 days measured on day 4 to 13; format: functional, organism-based; parameters: dose 1 mg/kg
[13] = system: Trypanosoma brucei rhodesiense; assay: Antitrypanosomal activity against Trypanosoma brucei rhodesiense ST1B900 infected in Swiss Webster mouse assessed as cure from infection at 50 mg/kg, po qd administered 48 hrs postinfection for 5 days measured on day 60; format: functional, organism-based; parameters: dose 50 mg/kg
[14] = system: Trypanosoma brucei rhodesiense; assay: Antitrypanosomal activity against Trypanosoma brucei rhodesiense ST1B900 infected in Swiss Webster mouse assessed as cure from infection at 5 to 50 mg/kg, po bid administered 48 hrs postinfection for 5 days measured on day 60; format: functional, organism-based
[15] = (§5) Cmax in mouse plasma at 50 mg/kg, po LC-MS analysis; format: ADME, organism-based; parameters: dose 50 mg/kg, route oral; details: plasma; procedure, shortened: as §3
[16] = system: Liver microsome; assay: Half life in human liver microsomes by LC-MS analysis; format: ADME
Procedure, shortened: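 Compounds incubated with mouse or human liver microsomes. Samples removed at time points and analysed by LC-MS/MS. Dextromethorphan and testosterone used as reference drugs to standardize each assay.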

[17] = system: Mus musculus; assay: as §2; format: ADME, organism-based; parameters: dose 50 mg/kg, route oral; details: in vivo; procedure, shortened: as §3
[18] = system: Mus musculus; assay: as §4; format: ADME, organism-based; parameters: dose 50 mg/kg, route oral; details: in vivo; procedure, shortened: as §3
[19] = system: Nucleic Acid; assay: Ratio of drug level in brain to plasma in mouse at 5 mg/kg, ip after 15 mins; format: ADME, organism-based; parameters: dose 5 mg/kg, route intraperitoneal; details: 0.25 h; procedure, shortened: as §1
[20] = system: Mus musculus; assay: Elimination half life in mouse plasma at 50 mg/kg, po by LC-MS analysis; format: ADME, organism-based; parameters: dose 50 mg/kg, route oral; details: in vivo
Procedure, shortened: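 Mice dosed by oral gavage at 50 mg/kg in 0.2 mL vehicle (7% Tween 80, 3% ethanol, 5% DMSO, 0.9% saline), groups of three. Plasma separated and extracted with acetonitrile, and compound quantified by LC-MS/MS.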

[21] = Aqueous solubility of the compound at pH 2 after 5 to 10 mins by HPLC analysis; format: physicochemical; details: buffer
[22] = system: Mus musculus; assay: as §5; format: ADME, organism-based; parameters: dose 50 mg/kg, route oral; details: in vivo; procedure, shortened: as §3
[23] = Aqueous solubility of the compound at pH 7.4 after 5 to 10 mins by HPLC analysis; format: physicochemical; details: buffer
[24] = Clearance in mouse plasma at 50 mg/kg, po by LC-MS analysis; format: ADME, organism-based; parameters: dose 50 mg/kg, route oral
Procedure, shortened: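 Mice, three per compound, given 50 mg/kg by oral gavage in 0.2 mL of 7% Tween 80/3% ethanol/5% DMSO/0.9% saline. Plasma extracted with acetonitrile and quantified by LC-MS/MS.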

Compound	EC50 [1] [nM]	EC50 [2] [nM]	CC50 [3] [nM]	CC50 [4] [nM]	CC50 [5] [nM]	BPR [6]	Papp [8] [×10⁻⁶ cm/s]	also measured
O=C(Nc1ccc(F)c(-c2nc3ncc(-c4ccccc4)cc3o2)c1)c1ccco1	40	80	7000	–	–	–	–	–
O=C(Nc1ccc(F)c(-c2nc3ncc(-c4ccc(F)cc4)cc3o2)c1)c1ccco1	50	100	–	32000	> 50000	–	–	–
O=C(Nc1ccc(F)c(-c2nc3cc(-c4ccccc4)cnc3[nH]2)c1)N1CCCC1	2	–	–	–	–	0.5	40.1	Tmax [7]: 30 min; AUC [9]: 18.8 µM·h; F [10]: 35%; Vdss(app) [11]: 2.4 L/kg; Activity [12]: inactive; Activity [13]: Active; Activity [14]: Active; Cmax [15]: 4300 nM
O=C(Nc1ccc(Cl)c(-c2nc3ncccc3o2)c1)C(F)(F)F	–	> 50000	–	–	–	–	–	–
O=C(Nc1ccc(Cl)c(-c2nc3ncccc3o2)c1)c1ccco1	220	–	> 50000	> 50000	> 50000	0.38	41.7	t1/2 [16]: 6.4 min; Tmax [17]: 30 min; AUC [18]: 187 µM·min; BPR [19]: 0.54; beta t1/2 [20]: 53 min; solubility [21]: 22 µM (≈ 7.47 µg/mL); Cmax [22]: 60 nM; solubility [23]: 20 µM (≈ 6.79 µg/mL); CL/F [24]: 98 mL/min/kg
